SMARCA2 activ = SMARCA2 (BRM) function activators, primary screen, cell-based, luminescence, high throughput | MG213 cells, MMTV-luciferase reporter, dexamethasone, overnight | AID 652017, 2013 | activation, % at 9.1 µM | 370,000 tested, 1% active; in the data active = activation above about 7.8%
MC4R antag cAMP = MC4R antagonists of cAMP signaling, primary screen, cell-based, TR-FRET, antagonist arm of biased-ligand search; Melanocortin receptor 4 (Homo sapiens), P32245; MC4R-expressing cells, MTII-stimulated cAMP, LANCE TR-FRET; inhibition, % at 6.5 µM; 360,000 tested, 0.48% active; AID 540295, 2011;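 active = inhibition above its plate's cutoff, the mean of tested wells on that plate plus 3 SD, cut at about 29% in these data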
Target sequence (P32245 whole entry, looked up): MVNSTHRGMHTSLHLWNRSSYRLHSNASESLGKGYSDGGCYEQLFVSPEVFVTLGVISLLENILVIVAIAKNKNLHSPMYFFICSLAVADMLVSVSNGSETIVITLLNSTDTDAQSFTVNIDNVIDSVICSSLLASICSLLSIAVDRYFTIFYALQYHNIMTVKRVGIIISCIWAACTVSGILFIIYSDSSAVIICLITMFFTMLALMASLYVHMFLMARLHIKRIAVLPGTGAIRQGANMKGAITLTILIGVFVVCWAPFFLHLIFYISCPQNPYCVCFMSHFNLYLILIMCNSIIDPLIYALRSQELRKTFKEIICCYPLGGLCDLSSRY
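Material – human MC4R-expressing U2OS cells · Repeats – no replicates · Detection – TR-FRET with Eu-cAMP and labeled anti-cAMP, 671 nm · Times – compound 30 min, challenge 1 h, detection 1 h · Compound – single nominal compound dose of 6.5 µM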
MPTP inh = mitochondrial permeability transition pore inhibitors, primary screen, biochemical, isolated mouse mitochondria, absorbance; Ca2+ swelling absorbance, 30 min; inhibition, % at 10 µM; 360,000 tested, 1.4% active; AID 602449, 2012;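 active = inhibition of 50% or more, scaled per plate between neutral and stimulator controls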
MC4R ag barr = MC4R agonists recruiting beta-arrestin, primary screen, cell-based, luminescence, agonist arm of biased-ligand search | 360,000 tested, 0.98% active | U2OS MC4R beta-arrestin complementation; percent of melanotan II response, DMSO zero | activation, % at 8.9 µM;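 active = activation above a per-plate cutoff, the mean activation of sample wells on that plate plus 3 SD, cut at about 8% in these data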
ATG4B inh = ATG4B protease inhibitors, primary screen, biochemical, fluorescence, uHTS | inhibition, % at 8.33 µM | 340,000 tested, 0.51% active | ATG4B cleavage of LC3-PLA2, NBD-HPC fluorescence, 1 h | Cysteine protease ATG4B (Homo sapiens), Q9Y4P1; in the data active = inhibition above about 40%
cAMP nonselect = nonselective cAMP signaling inhibitors, parental cells, counter-screen for MC4R biased antagonist project, cell-based, TR-FRET, U2OS, forskolin, triplicate | shares compounds with MC4R antag cAMP | 1,600 tested, 26% active | LANCE TR-FRET | inhibition, % at 6.5 µM;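 active = mean inhibition over triplicates above the low-control well mean plus 3 SD, set per campaign, cut at about 13% in these data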;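 note: signal is single emission at 671 nm which falls as cellular cAMP rises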
MC4R cAMP antag = MC4R cAMP antagonists, retest, confirmation, cell-based, TR-FRET; shares compounds with MC4R antag cAMP; MC4R-expressing cells, MTII-stimulated cAMP; inhibition, % at 6.5 µM; 1,600 tested, 27% active; AID 602195, 2012; in the data active = inhibition above about 29%
Large screens that a line does not name were inactive (follow-up assays come after a bar, where shown). Compounds with a hit are over-represented: about 4.1% of the library has one in this group of screens.

COc1ccc(Oc2c(Cl)cnn(-c3ccc(F)cc3)c2=O)cc1	MC4R antag cAMP 57.6 | cAMP nonselect 40.3 | MC4R cAMP antag 72.6
Cc1ccc(S(=O)(=O)NCC(=O)OCc2nnc(-c3ccccc3)o2)cc1	MC4R antag cAMP 30 | cAMP nonselect inactive | MC4R cAMP antag inactive
CC(C)CC(=O)c1c(O)cc(O)c2c1OC1=C(C(=O)C(C)(C)C(=O)C1(C)C)C2CC(C)C (stereo not given)	none (no result: MC4R antag cAMP, MPTP inh, MC4R ag barr, ATG4B inh)
COC(=O)c1ccc(/C=C/C(=O)OCC(=O)Nc2sccc2C(N)=O)cc1	MC4R antag cAMP 36 (no result: SMARCA2 activ) | cAMP nonselect 15 | MC4R cAMP antag 29
S=c1[nH]c2ccccc2n2c(=S)[nH]nc12	MC4R antag cAMP 31 | cAMP nonselect 46 | MC4R cAMP antag 74
Cc1ccc(C(=O)N=c2sccn2C)cc1C	none
CCOC(=O)C1CCCN(C(=O)c2cccc([N+](=O)[O-])c2C)C1 (stereo not given)	MC4R antag cAMP 32 | cAMP nonselect inactive | MC4R cAMP antag inactive
COC(=O)[C@]12C[C@H](CC(=O)N3CCC(c4ccccc4)CC3)C(=O)N(CCc3ccc(OC)c(OC)c3)C1=C[C@H](COCc1ccccc1)O[C@@H]2C	none (no result: MC4R antag cAMP, MPTP inh, MC4R ag barr, ATG4B inh)
Fc1ccc(-c2cc(-c3nnc4sc(-c5cccs5)nn34)[nH]n2)cc1	none (no result: MC4R antag cAMP, MPTP inh, MC4R ag barr, ATG4B inh)
O=S(=O)([O-])CCC[N+]1(CC#Cc2ccccc2)CCCCC1	MC4R antag cAMP 35.5 | cAMP nonselect inactive | MC4R cAMP antag inactive
NS(=O)(=O)c1ccc(N2N=C(c3ccccc3)CC2c2ccc(Br)cc2)cc1 (stereo not given)	MC4R antag cAMP 37 (no result: ATG4B inh) | cAMP nonselect inactive | MC4R cAMP antag inactive
CSc1sc(C)cc1C1C(C#N)=C(N)N(c2cccnc2)C2=C1C(=O)CC(C)(C)C2 (stereo not given)	MC4R antag cAMP 29 | cAMP nonselect inactive | MC4R cAMP antag inactive
COc1ccc(N2CCN(CCC(=O)c3ccc4ccccc4c3)CC2)cc1	MC4R antag cAMP 29 | cAMP nonselect inactive | MC4R cAMP antag inactive
CCOc1ccc(/C=C/[N+](=O)[O-])c2ccccc12	MC4R antag cAMP 41 (no result: SMARCA2 activ) | cAMP nonselect inactive | MC4R cAMP antag inactive
O=C(COC(=O)c1ccccc1O)Nc1ccc(S(=O)(=O)N2CCCCC2)cc1	none
Cc1ccccc1CS(=O)(=O)c1ncc(Cl)c(C(=O)Nc2ccc(F)cc2)n1	MC4R antag cAMP 42.0 | cAMP nonselect 29.3 | MC4R cAMP antag inactive
CCc1ccc(NC(=O)CSc2nc3ccsc3c(=O)n2CCCCCC(=O)O)cc1	none
N#CC(C#N)=C1C=CC=CN1/C(=C\c1ccco1)C(=O)c1ccccc1	MC4R antag cAMP 38 | cAMP nonselect 14 | MC4R cAMP antag inactive
COc1ccc(/C=C/S(=O)(=O)NC2CCCC2)c(CNC(=O)OC(C)(C)C)c1	none (no result: MC4R antag cAMP, MPTP inh, MC4R ag barr, ATG4B inh)
O=C(Nc1ccccc1C(F)(F)F)c1c(F)cccc1Cl	MC4R antag cAMP 30 | cAMP nonselect inactive | MC4R cAMP antag inactive
O=C1N=C(c2ccccc2)S/C1=C\c1cccs1	none
Cn1c(SCC(=O)Nc2ccc(Cl)cc2)nnc1C1CC1	none
C=CCN1[C@H](C#N)[C@@H](c2ccc(C#Cc3cccc(OC)c3)cc2)[C@H]1CO	none (no result: MC4R antag cAMP, MPTP inh, MC4R ag barr, ATG4B inh)
C/C(=N\NC(=O)c1ccccc1Cl)c1ccccn1	MC4R antag cAMP 29 | cAMP nonselect 29 | MC4R cAMP antag inactive
O=C(NCCCO)C(=O)NCc1ccccn1	MC4R antag cAMP 30 | cAMP nonselect inactive | MC4R cAMP antag inactive
CCOC(=O)c1c(C)[nH]c(C(=O)COC(=O)/C=C/c2cccc(OC)c2OC)c1C	none
O=C(c1cc(COc2ccc3ncccc3c2)on1)N1CCC(O)CC1	none

Assay outcomes as filed in PubChem.
